# Source: ChEMBL document CHEMBL1687827, “Profiling the Aspergillus fumigatus proteome in response to caspofungin” (2011)
# Activity calls are given as the source filed them. The calls are words filed in the database; no cut-off is given here.
# Key:
# [1] = tested on: Aspergillus fumigatus; test: Induction of change in 60s ribosomal protein yl6 protein level in iTRAQ114 labelled secreted fraction of drug-susceptible Aspergillus fumigatus KU80 delta-akuB at 0.12 ug/ml after 24 hrs in YPD medium by MS (MS/MS) analysis relative to control; format: functional
# In short: (§1)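 Conidia at 1 × 10⁵/ml grown shaking at 37°C in YPD with or without 0.12 μg/ml caspofungin; mycelia filtered at 24 or 48 h. Secreted fraction taken from the filtrate; cell wall/plasma membrane pellet recovered after French-press lysis and a 5,000 × g spin. Proteins trypsin-digested and iTRAQ-labelled, drug vs no-drug channels at each time, then 2D LC-MS/MS. Protein ratio is the median of ratios from uniquely assigned peptides after median normalization.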
# [2] = tested on: Aspergillus fumigatus; test: Induction of change in 60s ribosomal protein l21 protein level in iTRAQ114 labelled secreted fraction of drug-susceptible Aspergillus fumigatus KU80 delta-akuB at 0.12 ug/ml after 24 hrs in YPD medium by MS (MS/MS) analysis relative to control; format: functional; in short: as §1
# [3] = tested on: Aspergillus fumigatus; test: Induction of change in conserved hypothetical gene locus AFUA_5G03010 expression in drug-susceptible Aspergillus fumigatus KU80 delta-akuB at 0.12 ug/ml after 24 hrs in YPD medium by microarray analysis relative to control; format: functional
# In short: (§2)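 Mycelia grown in YPD ± 0.12 μg/ml caspofungin (1 × 10⁵ conidia/ml, 37°C, shaking) and harvested at 24 or 48 h. Total RNA extracted, DNase-treated and quality-checked; 2 μg labelled per TIGR SOP M007 and hybridized to whole-genome arrays. Three independent experiments with dye flip (6 replicates); drug vs untreated fold change.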
# [4] = tested on: Aspergillus fumigatus; test: Induction of change in 60S ribosomal protein L12, putative gene expression in drug-susceptible Aspergillus fumigatus KU80 delta-akuB at 0.12 ug/ml after 24 hrs in YPD medium by microarray analysis relative to control; format: functional; in short: as §2
# [5] = tested on: Aspergillus fumigatus; test: Induction of change in Mitochondrial hypoxia-responsive domain protein level in iTRAQ-116 labelled cell wall fraction of drug-resistant Aspergillus fumigatus EMFR-S678P at 0.12 ug/ml after 24 hrs in YPD medium by MS (MS/MS) analysis relative to control; format: functional, organism-based
# In short: (§3)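 Conidia at 1 × 10⁵/ml were grown at 37°C, shaking at 225 rpm, in YPD with or without 0.12 μg/ml caspofungin for 24 or 48 h. The culture filtrate was kept as the secreted fraction. Mycelia were lysed by French press in HEPES/glycerol/EDTA/PMSF/DTT buffer, and the 5,000 × g pellet was washed to give CW/PM. Proteins were reduced, alkylated and trypsin-digested at 37°C overnight, then iTRAQ-labelled and run by 2D LC-MS/MS. Ratios are the median of unique-peptide ratios, median-normalized, versus the no-drug control.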
# [6] = tested on: Aspergillus fumigatus; test: Induction of change in 40S ribosomal protein S3Ae protein level in iTRAQ114 labelled cell wall fraction of drug-resistant Aspergillus fumigatus EMFR-S678P at 0.12 ug/ml after 24 hrs in YPD medium by MS (MS/MS) analysis relative to control; format: functional; in short: as §3
# [7] = tested on: Aspergillus fumigatus; test: Antifungal activity against drug-susceptible Aspergillus fumigatus KU80 delta-akuB assessed as reduction in colony size at 0.12 ug/ml; format: functional, organism-based
# [8] = tested on: Aspergillus fumigatus; test: Induction of change in cytochrome b5, putative protein level in iTRAQ114 labelled secreted fraction of drug-resistant Aspergillus fumigatus EMFR-S678P at 0.12 ug/ml after 24 hrs in YPD medium by MS (MS/MS) analysis relative to control; format: functional; in short: as §3
# [9] = tested on: Aspergillus fumigatus; test: Induction of change in thioredoxin TrxA protein level in iTRAQ-118 labelled cell wall fraction of drug-resistant Aspergillus fumigatus EMFR-S678P at 0.12 ug/ml after 24 hrs in YPD medium by MS (MS/MS) analysis relative to control; format: functional, organism-based; in short: as §3
# [10] = tested on: Aspergillus fumigatus; test: Induction of change in pyruvate decarboxylase PdcA, putative protein level in iTRAQ-118 labelled cell wall fraction of drug-resistant Aspergillus fumigatus EMFR-S678P at 0.12 ug/ml after 24 hrs in YPD medium by MS (MS/MS) analysis relative to control; format: functional, organism-based; in short: as §3
# [11] = tested on: Aspergillus fumigatus; test: Induction of change in BYS1 domain protein, putative protein level in iTRAQ-118 labelled cell wall fraction of drug-resistant Aspergillus fumigatus EMFR-S678P at 0.12 ug/ml after 24 hrs in YPD medium by MS (MS/MS) analysis relative to control; format: functional, organism-based; in short: as §3
# [12] = tested on: Aspergillus fumigatus; test: Induction of change in glucosamine-fructose-6-phosphate aminotransferase protein level in iTRAQ-118 labelled cell wall fraction of drug-resistant Aspergillus fumigatus EMFR-S678P at 0.12 ug/ml after 24 hrs in YPD medium by MS (MS/MS) analysis relative to control; format: functional, organism-based; in short: as §3
# [13] = tested on: Aspergillus fumigatus; test: Induction of change in nuclear transport factor NTF-2, putative protein level in iTRAQ-116 labelled secreted fraction of drug-resistant Aspergillus fumigatus EMFR-S678P at 0.12 ug/ml after 48 hrs in YPD medium by MS (MS/MS) analysis relative to control; format: functional; in short: as §3
# [14] = tested on: Aspergillus fumigatus; test: Induction of change in ribosomal protein L26 protein level in iTRAQ-116 labelled secreted fraction of drug-resistant Aspergillus fumigatus EMFR-S678P at 0.12 ug/ml after 48 hrs in YPD medium by MS (MS/MS) analysis relative to control; format: functional, organism-based; in short: as §3
# [15] = tested on: Aspergillus fumigatus; test: Induction of change in ATP citrate lyase, subunit 1, putative protein level in iTRAQ114 labelled secreted fraction of drug-susceptible Aspergillus fumigatus KU80 delta-akuB at 0.12 ug/ml after 24 hrs in YPD medium by MS (MS/MS) analysis relative to control; format: functional; in short: as §1
# [16] = tested on: Aspergillus fumigatus; test: Induction of change in ubiquinol-cytochrome C reductase complex core protein 2, putative protein level in iTRAQ-118 labelled cell wall fraction of drug-susceptible Aspergillus fumigatus KU80 delta-akuB at 0.12 ug/ml after 24 hrs in YPD medium by MS (MS/MS) analysis relative to control; format: functional
# In short: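 Conidia (1 × 10⁵/ml) grown in YPD, 37°C, 225 rpm, ± 0.12 μg/ml caspofungin; filtrate taken as secreted fraction, French-press lysate 5,000 × g pellet as cell wall/plasma membrane. Trypsin digests 8-plex iTRAQ-labelled (drug-free channels as references), pooled, 2D-chromatography, MS/MS. Median-normalized; protein ratio = median of unique-peptide ratios, log2 normalized.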
smiles,measurement,setting,value
CC[C@H](C)C[C@H](C)CCCCCCCCC(=O)N[C@H]1C[C@@H](O)[C@@H](NCCN)NC(=O)[C@@H]2[C@@H](O)CCN2C(=O)[C@H]([C@H](O)CCN)NC(=O)[C@H]([C@H](O)[C@@H](O)c2ccc(O)cc2)NC(=O)[C@@H]2C[C@@H](O)CN2C(=O)[C@H]([C@@H](C)O)NC1=O [CASPOFUNGIN],fold change (FC),[1],1.1
same,fold change (FC),[2],-1
same,fold change (FC),[3],5.6
same,fold change (FC),[4],7.2
same,Activity,[5],inactive
same,fold change (FC),[6],1.07
same,Activity,[7],Active
same,fold change (FC),[8],-1.32
same,Activity,[9],inactive
same,Activity,[10],inactive
same,Activity,[11],inactive
same,Activity,[12],inactive
same,fold change (FC),[13],1.07
same,Activity,[14],inactive
same,fold change (FC),[15],3.2
same,fold change (FC),[16],-2
